Source: PubChem
rRNA inh HTS: inhibitors of bacterial rRNA selective over humanized ribosomes | AID 720706 | hit rate 1.6% among 350,000 | GFP signal change (wild-type ribosome), % (no concentration beside the values) | E. coli WT GFP vs humanized-ribosome RFP mutants, fluorescence, 24 h; stronger effect = lower value; DMSO median 0, no signal -100;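 active = significant combined selectivity score with lowered wild-type GFP, culture density cut under 30%, mutant RFP and density less affected; inactive = any of these conditions unmet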
Vif imaging: HIV Vif inhibition; HEK293T cells, Vif self-association by quenched fluorescence, imaging, 24 h; inhibition, % at 7.49 µM; hit rate 0.35% among 340,000; in the data active = inhibition above about 50%, passing the limit was not always enough
miR-122 sensor: miR-122 inhibition in Huh7 cells; Huh7 miR-122 Renilla luciferase sensor, 48 h; neutral wells = 0, positive control = 100; activation (reporter increase), % at 12.5 µM; hit rate 0.3% among 340,000; AID 602342;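 active = mean replicate activation score at least 90 and every replicate individually at or above 90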;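 note: higher luciferase means less miR-122 activity so hits act as miR-122 inhibitors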
S100A4 MyoIIA: inhibitors of human S100A4 binding to myosin IIA peptide | S100A4/TAMRA-MyoIIA peptide fluorescence polarization | P26447 | hit rate 0.14% among 360,000 | inhibition, % at 10.7 µM;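 active = mean inhibition of at least 70% across replicates, with every replicate also reaching that level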
Target sequence (P26447 whole entry, looked up): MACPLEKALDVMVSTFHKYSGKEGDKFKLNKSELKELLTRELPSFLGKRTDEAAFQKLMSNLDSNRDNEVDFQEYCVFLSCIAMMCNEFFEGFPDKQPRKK
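Material: S100A4 monomer protein | Medium: HEPES pH 7.2 with CaCl2, KCl, NaCl, DTT, Triton | Reagent: Labelled myosin peptide probe, 5 nM | Doses: One dose per compound | Times: 5 min incubation before reading | Benchmarks: Neutral control DMSO, positive control TFP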
FN deposit inh: fibronectin deposition inhibition | hit rate 0.086% among 350,000 | inhibition, % at 12.6 µM | AH1F fibroblasts, Alexa488-fibronectin deposition fluorescence, overnight;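 active = mean inhibition across replicates of 30% or more, regardless of how many single replicates reach that level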;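 note: positive control wells lacked labelled fibronectin entirely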
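Material – AH1F fibroblast monolayer, labelled fibronectin deposition · Reagent – labelled fibronectin 24 nM · Timing – 1 h adhesion, overnight exposure · Measured by – fluorescence at 485 nm excitation, 525 nm emission · Read-out – inhibition of fibronectin deposition signal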
HIV Env fusion: HIV envelope-mediated fusion inhibition; HeLa-JRFL Env/CEM21 cell fusion, luciferase; inhibition, % at 12.3 µM; hit rate 1.1% among 360,000; AID 651610;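 active = mean replicate inhibition score of at least 50 and every replicate individually at or above 50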;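 note: 0% = plate neutral controls and 100% = maraviroc near 300 nM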
* = called active by the depositor; ? = inconclusive; / = no result given; [ ] = dose if it differs, or a comment. Most compounds without a hit are left out; they make up all but 2.6% or so of the library.

SMILES	rRNA inh HTS	Vif imaging	miR-122 sensor	S100A4 MyoIIA	FN deposit inh	HIV Env fusion
Cc1cccc(N=NC(=S)NNc2cccc(C)c2)c1	-20*	10	15	0	2	-63
CNC[C@H]1OCCCC[C@H](C)Oc2ccc(NC(=O)CCC(F)(F)F)cc2C(=O)N([C@@H](C)CO)C[C@@H]1C	8	/	11[16.7 µM]	/	/	7[16.7 µM]
CNC(=O)CSc1nc2cc(S(=O)(=O)Nc3ccccc3OC)ccc2o1	-4	-6	/	-4	0	1
Cc1cc2ccccc2n1CCNC(=O)Cc1cccc2ccccc12	-5	-5	/	73*	-6	-3
Cc1ccc(S(=O)(=O)Nc2ccc3c(c2)C(=O)N([C@H](C)CO)C[C@@H](C)[C@H](CN(C)S(=O)(=O)c2c(C)noc2C)OCCCC[C@H](C)O3)cc1	4	/	-2[16.7 µM]	-10	1	-11[16.7 µM]
C[C@H](CO)N1C[C@H](C)[C@H](CN(C)C(=O)Nc2ccccc2)Oc2c(NS(=O)(=O)c3ccc(F)cc3)cccc2C1=O	-1	/	-6[16.7 µM]	0	/	88*[16.7 µM]
COc1cccc(-c2nnc(NC(=O)c3ccc(S(=O)(=O)N4CC(C)OC(C)C4)cc3)o2)c1 (stereo not given)	/	-6	-9	/	-3	55*
Clc1nc(Cl)c2ncn(-c3ccccc3)c2n1	-17*	-5	-4	-1	/	-60
Cc1[nH]c2ccccc2c1CCNC(=O)c1c(N)no[n+]1[O-]	-21*	-6	/	-1	-1	-2
C[C@]1(C(=O)NCc2cc(F)cc(C(F)(F)F)c2)C=C[C@@H](Cc2ccccc2)N1C(=O)c1ccccc1	4	-1	/	0	-8	56*
O=C(C[C@H]1C[C@@H]2c3cc(NC(=O)C4CCOCC4)ccc3O[C@@H]2[C@H](CO)O1)NCc1ccc(Cl)cc1	-2	/	-1[16.7 µM]	-3	3	-9[16.7 µM]
COc1ccc2nc(NC(C)=O)sc2c1	/	/	-4	/	-19	-90
COc1ccc(-c2cc(C(=O)Nc3ccc4c(c3)OCO4)no2)cc1	6	53*	/	8	-2	13
CC12CCC(=O)N1C(C(=O)Nc1nc3ccc(Cl)cc3s1)CS2 (stereo not given)	-12	-3	7	0	-12	-5
CN(C)CCN=Cc1c(O)n(Cc2ccccc2)c(=O)c2ccccc12	-24*	-3	-7	-6	-2	-2
C[C@@H]1CN([C@H](C)CO)C(=O)c2cccc(NS(=O)(=O)c3ccc(Cl)cc3)c2O[C@H]1CN(C)S(=O)(=O)c1cccs1	-9	/	/	/	3	/
COc1cc(/C=C2\CC/C(=C\c3cc(OC)c(OC)c(OC)c3)C2=O)cc(OC)c1OC	1	/	/	2	/	37
Cc1sc(NC(=S)NC(=O)CCc2ccccc2)c(C(N)=O)c1C	-3	125*	76	0	0	-32
COc1cc(OC)c(N(C)S(=O)(=O)c2cccc(C(=O)Nc3nc(C)cs3)c2)cc1Cl	-24	-8	-3	-5	-5	/
COc1ccc(NC(=O)CN(C)C(=O)C2CC(=O)N(c3ccc4c(c3)OCCO4)C2)cc1 (stereo not given)	12	-6	/	154*	5	/
Cn1c(SCC(=O)c2ccc(F)cc2)nnc1-c1cnccn1	/	122*	0	/	4	-9
COc1cccc(S(=O)(=O)N(C)C[C@H]2Oc3cc(C4=CCCC4)ccc3S(=O)(=O)N([C@H](C)CO)C[C@@H]2C)c1	3	/	-6[16.7 µM]	-6	2	63*[16.7 µM]
COCCNC(=O)C[C@@H]1CC[C@@H]2[C@@H](COc3ccc(NC(=O)C4CCCC4)cc3C(=O)N2C)O1	-1	/	-1[16.7 µM]	-9	4	-16[16.7 µM]
O=C1CCCn2cc(nn2)COCCN1	4	/	/	/	-1	/
CCCCNC(=O)c1ccc(CS(=O)(=O)c2cccc(C(F)(F)F)c2)o1	/	10	7	/	2	4
SMILES	rRNA inh HTS	Vif imaging	miR-122 sensor	S100A4 MyoIIA	FN deposit inh	HIV Env fusion
COc1ccc2c3c(n(C)c2c1)[C@@H](CO)NCC31CCN(Cc2ccccc2Cl)CC1	1	/	/	/	/	/
Cc1noc(C)c1S(=O)(=O)N(C)C[C@H]1Oc2ccc(NC(=O)Nc3ccccc3)cc2C(=O)N([C@H](C)CO)C[C@@H]1C	-6	/	/	/	/	/
CC(=O)N1CCc2c(sc(NC(=O)C3COc4ccccc4O3)c2C(N)=O)C1 (stereo not given)	-21	14	-1	9	-4	-52
O=C1[C@H]2[C@@H](C3CC3)N3C(=O)CN(Cc4ccccn4)C(=O)[C@@]3(Cc3ccccc3)[C@H]2C(=O)N1c1ccccc1	20	-1	-3	5	-10	8
CCc1nc(Nc2ccccc2)c2nnn(Cc3ccccc3)c2n1	-30*	-5	8	-4	6	-9
CO[C@H]1CN(C)C(=O)c2cc(NC(C)=O)ccc2OC[C@@H](C)N(C(=O)CN2CCOCC2)C[C@H]1C	2	/	-22[16.7 µM]	-5	31*	-1[16.7 µM]
C[C@H](CO)N1C[C@H](C)[C@@H](CN(C)CC2CCCCC2)Oc2ccc(NC(=O)Nc3ccccc3)cc2CC1=O	5	/	-8[16.7 µM]	-9	-1	/
O=C(C[C@@H]1C[C@H]2c3cc(NC(=O)NC4CCCC4)ccc3O[C@H]2[C@H](CO)O1)NCC1CC1	-2	/	-6[16.7 µM]	-3	-2	?
COCCn1c(C)cc(C(=O)COC(=O)c2cc3c(s2)CCC3)c1C	/	8	315*	/	-5	37
Cn1cnc(S(=O)(=O)N2CC[C@@H]3[C@@H](CO)Nc4ccc(C#Cc5ccc(F)cc5)cc4[C@@H]32)c1	-1	/	/	-11	-2	-6[16.7 µM]
C[C@H](CO)N1C[C@H](C)[C@H](CN(C)Cc2ccc(C(F)(F)F)cc2)Oc2c(NC(=O)C3CC3)cccc2C1=O	-4	/	13[16.7 µM]	-11	/	-22[16.7 µM]
O=C(NN=Cc1ccc(F)cc1)c1ccccc1NS(=O)(=O)c1cccs1	-12	-11	36	-5	4	/
CC(=O)N1CCC(N(CCN2CCOCC2)C(=O)Nc2ccc(Cl)c(Cl)c2)CC1	-40*	3	-2	9	1	3
COc1ccccc1C(=O)Nc1ccc2c(c1)C(=O)N(C)C[C@@H](OC)[C@@H](C)CN(C)[C@@H](C)CO2	0	/	/	-4	3	19[16.7 µM]
CCN(CC)C(=O)c1ccc(/C=C/c2c[nH]c3ccccc23)[n+](C)c1	/	3	-3	/	-17	-2
C=C(C)Cn1c(=O)c2c(nc3n2CCCN3Cc2ccccc2)n(C)c1=O	-28*	-4	-7	5	-18	-2
Cc1ccc(S(=O)(=O)NCC(=O)OCC(=O)NCc2ccc3c(c2)OCO3)cc1	7	14	-4	-4	3	68*
CCNC(=O)CSc1nc2cc([N+](=O)[O-])ccc2n1-c1cccc(C(F)(F)F)c1	/	-1	2	/	/	/
